Measured values reported in the RNAGym collection of RNA variant scans (doi:10.1126/science.aae0568).
This sample holds only a part of the variants without activity.

B1: tRNA (parent)
chain: GUUCCGUUGGCGUAAUGGUAACGCGUCUCCCUCCUAAGGAGAAGACUGCGGGUUCGAGUCCCGUACGGAACG

Variants of: B1
Assay: yeast fitness relative to wild type (ratio to wild type); higher = fitter; tRNA-Arg(CCU), competitive growth, 37 C, YPD
Outline: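 Genotype frequency changes were the basis for Darwinian fitness relative to wild type. The frequencies came from 100-nucleotide paired-end sequencing of gene amplicons from the start population and each end population of pooled yeast strains with tRNA-Arg(CCU) gene variants at the native locus. Competition ran in YPD at 37°C for 24 hours in six replicates, genotypes needed ≥ 100 starting reads, and estimates < 0.5 were set to 0.5.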

Compared with U16C A69C, U16G A42C U47C is lower in yeast fitness: 0.889 for the first, 0.676 for the second.

Compared with U16C C22U C24U C29U, U16G U26G A36G is higher in yeast fitness: no more than 0.5 for the first, 0.58 for the second.

Going from U16C C22U G63A to U16C A40U A65C, the yeast fitness rises from 0.545 to 0.626.

U16G A20C G25A A43U G50A C55U and G17A A20C G25A G68C cannot be ordered by yeast fitness: no more than 0.5 for the first, no more than 0.5 for the second.

U16C C27U A42G G67A and U16C C24G U32A A69C cannot be ordered by yeast fitness: no more than 0.5 for the first, no more than 0.5 for the second.

First: U16C G17C
Second: U16C G17A
The yeast fitness of the first is lower: 0.665 for the first, 0.797 for the second.

Compared with U16C C30U C62U, U16G U53A U59A C66A is lower in yeast fitness: 0.645 for the first, no more than 0.5 for the second.

U16C C49A G63A and U16C C24G U28A cannot be ordered by yeast fitness: no more than 0.5 for the first, no more than 0.5 for the second.

Going from U16C C46A G56A to U16C C27G A43C C62U, the yeast fitness falls from 0.769 to no more than 0.5.

U16C C30U A36U and U16G A21C C34A cannot be ordered by yeast fitness: no more than 0.5 for the first, no more than 0.5 for the second.

Compared with U16G C31U G58A, U16G C22G C34G G50C A69U is lower in yeast fitness: 0.633 for the first, 0.528 for the second.

Going from U16G G48C to U16C U35A, the yeast fitness falls from 0.835 to 0.74.

Compared with U16C U35A C61A A70U, U16G U35A A45C G52A is lower in yeast fitness: 0.532 for the first, no more than 0.5 for the second.

Compared with U16C A20G, U16C A20U is lower in yeast fitness: 0.976 for the first, 0.889 for the second.

Going from U16C A20C to U16C A43C U54A C60U G68A, the yeast fitness falls from 0.995 to 0.55.

Going from U16G C22G C46G to U16C U54C, the yeast fitness rises from 0.657 to 0.723.

U16G U26G C29A A57C and U16C A21U C29A U35A A43U C62U G68C cannot be ordered by yeast fitness: no more than 0.5 for the first, no more than 0.5 for the second.

Compared with U16G C22G, U16C U19C A65G is higher in yeast fitness: 1 for the first, 1.05 for the second.

Going from U16G G23C G48A C61A to U16G C49U, the yeast fitness rises from 0.577 to 0.916.

Going from U16G C49G to U16G C30A A65G, the yeast fitness falls from 0.636 to 0.564.

U16G C31G A65C and U16C U28G C30G A40C A42U cannot be ordered by yeast fitness: no more than 0.5 for the first, no more than 0.5 for the second.

U16C A21G A40G A57C and U16C U19C A21C G23C C49G G52A cannot be ordered by yeast fitness: no more than 0.5 for the first, no more than 0.5 for the second.

Compared with U16C C61G, U16G A42G A69C A70G is lower in yeast fitness: 0.63 for the first, no more than 0.5 for the second.

Compared with U16C A65G, U16C A65U is higher in yeast fitness: 0.95 for the first, 0.965 for the second.

Going from U16C A65C to U16C C22G, the yeast fitness rises from 0.955 to 0.968.

Going from U16C C22U to U16G A37U, the yeast fitness falls from 0.741 to 0.618.

First: U16G A37G
Second: U16C C24U C33U C55A
The yeast fitness of the first is higher: 0.673 for the first, no more than 0.5 for the second.

Going from U16G C24U to U16C C27U U64G, the yeast fitness falls from 0.822 to 0.536.

First: U16G C31U A42U G56C
Second: U16G G23C G48A C61A C66U
The yeast fitness of the first is lower: no more than 0.5 for the first, 0.54 for the second.

U16G U19G C33U A40C G41A A43C C61G and U16A U53G C62G cannot be ordered by yeast fitness: no more than 0.5 for the first, no more than 0.5 for the second.

U16C A40U A57C and U16C G48C C49U A65C A70C cannot be ordered by yeast fitness: no more than 0.5 for the first, no more than 0.5 for the second.

U16G C24U C49G G63C and U16C U35C G44C cannot be ordered by yeast fitness: no more than 0.5 for the first, no more than 0.5 for the second.

U16C U35C U47C and U16G G23A A40C cannot be ordered by yeast fitness: no more than 0.5 for the first, no more than 0.5 for the second.

Going from U16C A42G G58A to U16C C49U A70U, the yeast fitness rises from 0.52 to 0.745.

Compared with U16C C49U A70G, U16G G44A G56A is higher in yeast fitness: 0.581 for the first, 0.663 for the second.

Going from U16C C24G to U16C A21G A40C A42U C46U C49U G51A A70G, the yeast fitness falls from 0.64 to no more than 0.5.

Compared with U16C C34G G38C C62G A69C, U16G C22G A70G is higher in yeast fitness: no more than 0.5 for the first, 0.767 for the second.

Compared with U16G C55U G67C, U16C A21G A70C is higher in yeast fitness: no more than 0.5 for the first, 0.725 for the second.

Going from U16C A40U A70U to U16C C55U, the yeast fitness rises from 0.683 to 0.831.

Compared with U16G C27A C31G A42G C61A, U16C U26C A36C U64A A70C is lower in yeast fitness: 0.543 for the first, no more than 0.5 for the second.

Compared with U16G C22U A37U G50C, U16G C24G U26A G50A is higher in yeast fitness: no more than 0.5 for the first, 0.581 for the second.

Going from U16G C24U C29G U35C G50A C62A to U16C G38C A65U C66U, the yeast fitness rises from no more than 0.5 to 0.569.

First: U16G C27G C49A C60A
Second: U16C A36G
The yeast fitness of the first is lower: no more than 0.5 for the first, 1.03 for the second.

Compared with U16C G25C U26C C34U U64G, U16C C49U A69U is higher in yeast fitness: 0.528 for the first, 0.555 for the second.

U16G A57G C66U A69U and U16C C33A A40C cannot be ordered by yeast fitness: no more than 0.5 for the first, no more than 0.5 for the second.

First: U16G C24U C29G C49G A65G
Second: U16G C49U G52A G63A
The yeast fitness of the first is lower: 0.601 for the first, 0.632 for the second.

U16G U47A G52A and U16C A21C G41C A43C C66G A70U cannot be ordered by yeast fitness: no more than 0.5 for the first, no more than 0.5 for the second.

Compared with U16G C27G U54C, U16G A43C is higher in yeast fitness: 0.633 for the first, 0.919 for the second.

Compared with U16G C22G A43C, U16C G18U C24U A45C C46G is lower in yeast fitness: 0.587 for the first, no more than 0.5 for the second.

Going from U16C G52A to U16G A43U G50C G67A, the yeast fitness falls from 0.713 to no more than 0.5.

Compared with U16C A21U A43U C61A, U16G A20C A21G C30U is higher in yeast fitness: no more than 0.5 for the first, 0.579 for the second.

Going from U16C U26G C61U to U16C A40U G67A, the yeast fitness rises from no more than 0.5 to 0.536.

U16G C29G C62U and U16G C29G C62G cannot be ordered by yeast fitness: no more than 0.5 for the first, no more than 0.5 for the second.

First: U16C C33U C60U G67C
Second: U16G U32C A70G
The yeast fitness of the first is lower: no more than 0.5 for the first, 0.984 for the second.

Going from U16G U32G C46U to U16C U54C G63A, the yeast fitness rises from no more than 0.5 to 0.501.

Going from U16C C66A to U16C U47C U64G, the yeast fitness falls from 0.711 to no more than 0.5.

Compared with U16G U54C A69C, U16A U59A C62U is lower in yeast fitness: 0.718 for the first, no more than 0.5 for the second.

Going from U16C C22U C24U C29U C60U to U16G U26G U54G, the yeast fitness rises from 0.551 to 0.743.

Compared with U16C C22U A37U, U16C C33G G51A C55A is lower in yeast fitness: 0.576 for the first, no more than 0.5 for the second.

Compared with U16C A37G C61G A69G, U16C C33U G63C is lower in yeast fitness: 0.687 for the first, 0.508 for the second.

First: U16G A37C C66A
Second: U16G G44A
The yeast fitness of the first is lower: no more than 0.5 for the first, 0.994 for the second.

Going from U16C A20C A21U C27G A42U to U16G C34U, the yeast fitness rises from no more than 0.5 to 0.63.

First: U16C A20U G25C
Second: U16C C33U A36C
The yeast fitness of the first is lower: no more than 0.5 for the first, 0.589 for the second.

Going from U16C C22G C62U to U16G G63C, the yeast fitness falls from 0.716 to 0.694.

Going from U16C A45U C49U G51A A57C C60G to U16G U19C U28C, the yeast fitness rises from no more than 0.5 to 0.986.

U16G C22G A43G C46G G56C A69G and U16C A43C U54A cannot be ordered by yeast fitness: no more than 0.5 for the first, no more than 0.5 for the second.

U16C A43U G51C A57C C60G G67A and U16C U47C G51U cannot be ordered by yeast fitness: no more than 0.5 for the first, no more than 0.5 for the second.

First: U16C A40U
Second: U16C A40C
The yeast fitness of the first is lower: 0.789 for the first, 0.923 for the second.

U16G C24G A37U and U16C U26C C33U G63C cannot be ordered by yeast fitness: no more than 0.5 for the first, no more than 0.5 for the second.

Going from U16C C29G C49U to U16G A57G C62G, the yeast fitness falls from 0.535 to no more than 0.5.

Going from U16C G48A to U16C A43U G48C C60G, the yeast fitness falls from 0.996 to no more than 0.5.

Compared with U16C A57G, U16C A57C is lower in yeast fitness: 0.925 for the first, 0.674 for the second.

Compared with U16G A42U C62A A70C, U16C G67A is higher in yeast fitness: no more than 0.5 for the first, 0.891 for the second.

U16G C49U C60A C61A and U16G C24U C29G U35C G50A C66U cannot be ordered by yeast fitness: no more than 0.5 for the first, no more than 0.5 for the second.

U16C G25C U47A A65G and U16G A45U G50A C66U cannot be ordered by yeast fitness: no more than 0.5 for the first, no more than 0.5 for the second.

Going from U16G A40C to U16C U28A, the yeast fitness rises from 0.761 to 0.827.

First: U16C A20G G52A
Second: U16C A36G G50A
The yeast fitness of the first is lower: no more than 0.5 for the first, 0.594 for the second.

First: U16A U64C
Second: U16G C31A
The yeast fitness of the first is lower: 0.929 for the first, 0.985 for the second.

U16C C30A G41C A45C C46G and U16C C34A G39C G52A G58A cannot be ordered by yeast fitness: no more than 0.5 for the first, no more than 0.5 for the second.

First: U16G U35C G56C
Second: U16C C62U C66U
The yeast fitness of the first is lower: no more than 0.5 for the first, 0.722 for the second.

First: U16C C29U A36U C66U G67A
Second: U16G G17A C33A
The yeast fitness of the first is lower: no more than 0.5 for the first, 0.539 for the second.

Compared with U16C C31U C33A C34G U35A G52A, U16C C29U G58A A69U is higher in yeast fitness: no more than 0.5 for the first, 0.577 for the second.

Compared with U16C C31G C34A, U16G U26A C34U C62A is lower in yeast fitness: 0.678 for the first, no more than 0.5 for the second.

In the case of U16C C22G G58A U64G, the yeast fitness is reported as no more than 0.5.
